According to ChEMBL document CHEMBL1132335, “Discovery and synthesis of (S)-3-[2-(3,4-dimethoxyphenyl)ethoxy]-2- (4,6-dimethylpyrimidin-2-yloxy)-3,3-diphenylpropionic acid (LU 302872), a novel orally active mixed ET(A)/ET(B) receptor antagonist” (J Med Chem, 1999):

Tests used:
[1] = biological target: T1, Endothelin receptor type B (Homo sapiens, UniProt P24530); assay: Inhibition of [125I]ET-3 (ETB assay) binding to human cloned Endothelin B receptor in CHO cells; type: cell-based
T1 sequence (P24530 whole entry): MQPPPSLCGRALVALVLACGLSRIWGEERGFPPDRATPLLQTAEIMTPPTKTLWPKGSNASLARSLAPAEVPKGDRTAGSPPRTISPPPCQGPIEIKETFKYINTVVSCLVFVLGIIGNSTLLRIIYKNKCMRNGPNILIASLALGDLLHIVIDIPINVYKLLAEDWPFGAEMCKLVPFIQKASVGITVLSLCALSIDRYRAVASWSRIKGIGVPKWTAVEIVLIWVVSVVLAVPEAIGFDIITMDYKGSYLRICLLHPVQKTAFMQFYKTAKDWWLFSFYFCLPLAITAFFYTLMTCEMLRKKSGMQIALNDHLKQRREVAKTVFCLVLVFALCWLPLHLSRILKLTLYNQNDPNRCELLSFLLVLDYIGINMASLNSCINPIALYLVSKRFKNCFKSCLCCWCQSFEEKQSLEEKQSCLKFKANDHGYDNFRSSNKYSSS
How it was run: (§1)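 CHO cells stably expressing human ETA or ETB receptor; 10–50 µg membrane protein incubated 30 min at 25 °C in 50 mM Tris-HCl pH 7.4, 5 mM MnCl2, 40 µg/mL bacitracin, 0.2% BSA, with 25 pM [125I]ET-1 (ETA) or 25 pM [125I]ET-3 (ETB). Nonspecific binding with 0.1 µM ET-1; filtration, scintillation counting. Triplicate, repeated at least once; Ki by Cheng–Prusoff or nonlinear regression, ±SE.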

[2] = biological target: T2, Endothelin receptor, ET-A/ET-B (Homo sapiens) (UniProt P24530+P25101); assay: Selectivity for Endothelin A receptor compared to Endothelin B receptor.; type: protein assay
[3] = biological target: T3, Endothelin receptor (Rattus norvegicus) (UniProt P26684+P21451); settings: Blood, 10 mg/kg
[4] = biological target: T3, Endothelin receptor (Rattus norvegicus); settings: Blood, 10 mg/kg; remark: listed apart in the source
[5] = biological target: T4, Endothelin-1 receptor (Homo sapiens, UniProt P25101); assay: Inhibition of [125I]-ET-1 (ETA assay) binding to human cloned Endothelin A receptor in CHO cells; type: cell-based; how it was run: as §1
T4 sequence (P25101 whole entry): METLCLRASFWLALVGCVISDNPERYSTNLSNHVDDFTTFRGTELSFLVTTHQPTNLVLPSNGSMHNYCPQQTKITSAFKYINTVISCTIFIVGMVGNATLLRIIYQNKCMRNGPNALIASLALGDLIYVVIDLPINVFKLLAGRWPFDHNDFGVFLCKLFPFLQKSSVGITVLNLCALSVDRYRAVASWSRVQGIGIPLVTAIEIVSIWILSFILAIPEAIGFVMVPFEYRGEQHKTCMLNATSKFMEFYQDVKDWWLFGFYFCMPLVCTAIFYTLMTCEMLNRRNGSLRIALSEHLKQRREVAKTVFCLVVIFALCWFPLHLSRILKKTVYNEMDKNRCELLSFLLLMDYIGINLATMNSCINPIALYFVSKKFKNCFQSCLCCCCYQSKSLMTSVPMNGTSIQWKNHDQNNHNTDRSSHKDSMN

[6] = system: Rattus norvegicus; assay: Inhibition of big ET-induced blood pressure increase in drug treated rats with LU 135252 and 10 mg/Kg of compound given perorally was reported as (AUD 30 min) in mmHg(min); type: functional
How it was run: (§2)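 Male Sprague–Dawley rats dosed 10 mg/kg p.o.; urethane anesthesia (1.6 g/kg i.p.), tracheotomy 90 min later, carotid artery cannulated for blood pressure, jugular vein for agonist. Big ET-1 20 µg/kg i.v. at 120 min post-dose; pressure recorded over 30 min as area under the data (AUD30min), compared with control; mean ± SEM.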

[7] = system: Rattus norvegicus; assay: Percent reduction of big ET-induced blood pressure increase in drug treated rats with LU 135252 and 10 mg/Kg of compound given perorally was reported as (AUD 30 min) in mmHg(min); type: functional; how it was run: as §2
[8] = system: Rattus norvegicus; assay: Inhibition of big ET-induced blood pressure increase in drug treated rats with 10 mg/Kg of compound given perorally was reported as (AUD 30 min) in mmHg(min); type: functional; how it was run: as §2
[9] = biological target: T2, Endothelin receptor, ET-A/ET-B (Homo sapiens); settings: Rattus norvegicus; 10 mg/kg
[10] = biological target: T2, Endothelin receptor, ET-A/ET-B (Homo sapiens); settings: Rattus norvegicus; 30 mg/kg
[11] = biological target: T2, Endothelin receptor, ET-A/ET-B (Homo sapiens); assay: Compound was tested for %inhibition of big ET-induced bronchospasm in guinea pigs with LU 135252 and balanced ETA/B receptor antagonists at 10 mg/kg oral dose was reported as (AUD 30 min) in mL(min); settings: Cavia porcellus
[12] = biological target: T2, Endothelin receptor, ET-A/ET-B (Homo sapiens); assay: Compound was tested for inhibition of big ET-induced bronchospasm in drug treated guinea pigs with LU 135252 and balanced ETA/B receptor antagonists at 10 mg/kg oral dose was reported as (AUD 30 min) in mL(min); settings: Cavia porcellus

T3 sequence (P21451 whole entry, looked up): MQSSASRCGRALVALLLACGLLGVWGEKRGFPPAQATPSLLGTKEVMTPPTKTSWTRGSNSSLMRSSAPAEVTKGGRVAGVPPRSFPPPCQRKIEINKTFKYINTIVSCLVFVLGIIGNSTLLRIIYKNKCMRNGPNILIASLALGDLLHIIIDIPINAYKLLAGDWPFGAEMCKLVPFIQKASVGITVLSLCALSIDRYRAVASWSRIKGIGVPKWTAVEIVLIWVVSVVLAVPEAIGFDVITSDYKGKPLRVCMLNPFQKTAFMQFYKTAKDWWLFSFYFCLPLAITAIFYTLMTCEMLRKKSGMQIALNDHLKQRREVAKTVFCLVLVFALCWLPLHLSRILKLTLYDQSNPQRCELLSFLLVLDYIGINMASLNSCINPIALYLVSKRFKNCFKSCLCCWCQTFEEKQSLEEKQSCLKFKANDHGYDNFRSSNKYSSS
T3 sequence (P26684 whole entry, looked up): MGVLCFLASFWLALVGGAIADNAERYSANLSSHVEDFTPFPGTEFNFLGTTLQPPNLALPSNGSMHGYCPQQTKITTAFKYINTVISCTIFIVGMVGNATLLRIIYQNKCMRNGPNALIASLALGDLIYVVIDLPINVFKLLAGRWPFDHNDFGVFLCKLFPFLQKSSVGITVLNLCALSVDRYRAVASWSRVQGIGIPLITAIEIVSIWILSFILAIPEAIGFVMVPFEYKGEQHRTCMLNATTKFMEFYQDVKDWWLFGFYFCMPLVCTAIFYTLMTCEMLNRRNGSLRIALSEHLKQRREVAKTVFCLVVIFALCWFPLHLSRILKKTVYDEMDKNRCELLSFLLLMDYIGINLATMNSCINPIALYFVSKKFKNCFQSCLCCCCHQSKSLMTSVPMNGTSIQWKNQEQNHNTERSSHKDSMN

SMILES	Ki [1] [nM]	Ratio [2]	Ki [5] [nM]	other results
Cc1cc(C)nc(OC(C(=O)O)C(OCCc2ccc(Cl)cc2)(c2ccccc2)c2ccccc2)n1 (stereo not drawn)	94.1	4.7		
COc1ccccc1Oc1c(NS(=O)(=O)c2ccc(C(C)(C)C)cc2)nc(-c2ncccn2)nc1OCCO				BP increase [3]: 7%; BP increase [4]: 1400 AUD30min
COc1cc(CCOC(c2ccccc2)(c2ccccc2)C(Oc2nc(C)cc(C)n2)C(=O)O)cc(OC)c1OC (stereo not drawn)	3.21	2.3	1.38	BP increase [6]: 1123 mmHg; BP increase [7]: 25%
COc1cc(C)nc(OC(C(=O)O)C(OCCc2ccc(OC)c(OC)c2)(c2ccccc2)c2ccccc2)n1 (stereo not drawn)	14.7	6.2	2.37	
COc1ccc(CCOC(c2ccc(Cl)cc2)(c2ccc(Cl)cc2)C(Oc2nc3c(c(OC)n2)CCC3)C(=O)O)cc1OC (stereo not drawn)	215	0.7	290	
COc1ccc(COC(c2ccccc2)(c2ccccc2)C(Oc2nc(C)cc(C)n2)C(=O)O)cc1OC (stereo not drawn)	63	31	2	
COc1cc(OC)nc(O[C@H](C(=O)O)C(OC)(c2ccccc2)c2ccccc2)n1 [DARUSENTAN]				BP increase [8]: 636 mmHg; Reduction in respiratory volume [9]: 19 mL; Reduction in respiratory volume [10]: 172 mL
Cc1cc(C)nc(OC(C(=O)O)C(OCCc2ccc(C(=O)O)cc2)(c2ccccc2)c2ccccc2)n1 (stereo not drawn)	115	77	1.5	
Cc1cc(C)nc(OC(C(=O)O)C(OCCc2ccc(O)cc2)(c2ccccc2)c2ccccc2)n1 (stereo not drawn)	16.2	4.7	3.48	
Cc1ccc(CCCOC(c2ccccc2)(c2ccccc2)C(Oc2nc(C)cc(C)n2)C(=O)O)cc1 (stereo not drawn)	170		23	
COc1ccc(CCOC(c2ccccc2)(c2ccccc2)[C@H](Oc2nc(C)cc(C)n2)C(=O)O)cc1OC [FELOPRENTAN]	4.75	2.2	2.15	BP increase [6]: 583 mmHg; BP increase [7]: 61%; Reduction in respiratory volume [11]: 79%; Reduction in respiratory volume [12]: 46 mL
Cc1cc(C)nc(OC(C(=O)O)C(OCCc2ccccc2)(c2ccccc2)c2ccccc2)n1 (stereo not drawn)	230	9.2	25	
CCOc1ccc(CCOC(c2ccccc2)(c2ccccc2)C(Oc2nc(C)cc(C)n2)C(=O)O)cc1OC (stereo not drawn)	25.1	8	3.13	BP increase [6]: 475 mmHg; BP increase [7]: 68%
CCc1ccc(C(OCCc2ccc(OC)cc2)(c2ccc(CC)cc2)C(Oc2nc(C)cc(C)n2)C(=O)O)cc1 (stereo not drawn)	195	0.8	250	
COc1cc(C)nc(OC(C(=O)O)C(OCCc2ccc(OC)c(OC)c2)(c2ccc(Cl)cc2)c2ccc(Cl)cc2)n1 (stereo not drawn)		0.6		
COc1ccc(OC(c2ccccc2)(c2ccccc2)C(Oc2nc(C)cc(C)n2)C(=O)O)cc1OC (stereo not drawn)	60	125	0.48	
COc1ccc(CCOC(c2ccc(C)cc2)(c2ccc(C)cc2)C(Oc2nc(OC)c3c(n2)OCC3)C(=O)O)cc1 (stereo not drawn)	71.2	0.7	105	
CCc1ccc(C(OCCc2ccc(OC)c(OC)c2)(c2ccc(CC)cc2)C(Oc2nc(C)cc(OC)n2)C(=O)O)cc1 (stereo not drawn)	40	1	39.3	
COc1cc(/C=C/COC(c2ccccc2)(c2ccccc2)C(Oc2nc(C)cc(C)n2)C(=O)O)cc(OC)c1OC (stereo not drawn)	20	0.4	48	
Cc1ccc(/C=C/COC(c2ccccc2)(c2ccccc2)C(Oc2nc(C)cc(C)n2)C(=O)O)cc1 (stereo not drawn)	320		32	
COc1cc(CCOC(c2ccccc2)(c2ccccc2)C(Oc2nc(C)cc(C)n2)C(=O)O)ccc1OCC(=O)O (stereo not drawn)	24	12	1.92	BP increase [6]: 1294 mmHg; BP increase [7]: 14%
COc1ccc(CCOC(c2ccccc2)(c2ccccc2)C(Oc2nc(C)cc(C)n2)C(=O)O)cc1OC (stereo not drawn)		2		BP increase [6]: 641 mmHg; BP increase [7]: 58%; Reduction in respiratory volume [11]: 67%; Reduction in respiratory volume [12]: 71 mL
Cc1ccc(CCOC(c2ccccc2)(c2ccccc2)C(Oc2nc(C)cc(C)n2)C(=O)O)cc1 (stereo not drawn)	55		32.5	
COc1ccc(CCOC(c2ccccc2)(c2ccccc2)C(Oc2nc(C)cc(OC)n2)C(=O)O)cc1 (stereo not drawn)		11.8	1.95	
CCc1ccc(C(OCCc2ccc(OC)cc2)(c2ccc(CC)cc2)C(Oc2nc(C)cc(OC)n2)C(=O)O)cc1 (stereo not drawn)	160	1	155	
COc1ccc(CCOC(c2ccccc2)(c2ccccc2)C(Oc2nc(C)cc(C)n2)C(=O)O)cc1 (stereo not drawn)	24.2	4		BP increase [6]: 976 mmHg; BP increase [7]: 33%
